# From PubChem
# HTR2A ag = activates the mouse 5-HT2A serotonin receptor; P35363; CHO-K1 mHTR2A beta-arrestin complementation, luminescence; percent of 30 µM serotonin response; activation, % at 7.6 µM; actives 0.66% (n = 360,000); AID 624169;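 active = activation above a run cutoff, the mean activation of all tested compounds plus 3 SD, cut at about 14% in these data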;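 note: 0% = plate median of compound wells and 100% = 30 µM serotonin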
# EBI2 block = antagonists of human EBI2 receptor. actives 0.81% (n = 360,000). P32249. inhibition, % at 5 µM. EBI2 beta-arrestin recruitment, luminescence, 7a,25-OHC stimulated; in the data active = inhibition above about 38%;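 note: enzyme fragment complementation signal reports receptor beta-arrestin coupling in cells; 0% = agonist plus DMSO wells and 100% = wells without agonist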
# Target sequence (P32249 whole entry, looked up, the tested form may be a part): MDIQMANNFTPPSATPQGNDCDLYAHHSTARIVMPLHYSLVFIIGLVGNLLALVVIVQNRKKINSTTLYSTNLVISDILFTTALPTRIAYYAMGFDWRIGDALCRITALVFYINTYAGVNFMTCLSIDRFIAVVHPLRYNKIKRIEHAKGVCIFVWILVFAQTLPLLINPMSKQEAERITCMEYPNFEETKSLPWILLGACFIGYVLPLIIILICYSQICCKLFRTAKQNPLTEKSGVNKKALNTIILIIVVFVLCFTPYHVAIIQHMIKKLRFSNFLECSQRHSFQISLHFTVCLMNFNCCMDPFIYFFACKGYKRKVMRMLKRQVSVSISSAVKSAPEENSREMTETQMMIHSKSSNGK
# CCR6 antag = blocks CCL20-driven beta-arrestin recruitment at human CCR6. AID 493098. P51684. actives 0.49% (n = 340,000). inhibition, % at 20 µM. CHO-K1 CCR6 PathHunter beta-arrestin, luminescence, CCL20-stimulated;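 active = compounds whose inhibition of the agonist-driven luminescence signal at 20 µM reaches about 50%, limit read from the data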;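 note: cells stimulated with CCL20 at 14 nM final; plate controls were DMSO with CCL20 for no effect and DMSO without agonist for full effect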
# Target sequence (P51684 whole entry, looked up): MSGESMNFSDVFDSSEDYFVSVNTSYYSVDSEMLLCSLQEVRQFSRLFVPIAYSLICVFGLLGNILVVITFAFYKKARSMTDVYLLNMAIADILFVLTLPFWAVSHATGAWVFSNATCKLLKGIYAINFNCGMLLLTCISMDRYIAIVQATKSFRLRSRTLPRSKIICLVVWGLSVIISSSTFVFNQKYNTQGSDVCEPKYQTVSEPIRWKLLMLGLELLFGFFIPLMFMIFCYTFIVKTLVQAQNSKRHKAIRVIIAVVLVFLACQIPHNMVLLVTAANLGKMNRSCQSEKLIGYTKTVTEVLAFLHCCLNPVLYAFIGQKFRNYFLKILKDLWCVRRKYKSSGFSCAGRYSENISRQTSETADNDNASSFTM
# APJ agonist = APJ receptor agonism. P35414. CHO-K1 APJ PathHunter beta-arrestin, luminescence; 0% DMSO wells, 100% apelin. activation, % at 20 µM. actives 0.11% (n = 330,000). AID 2520;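 active = activation more than six SD over the plate average, tested at 20 µM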;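 note: 0% = DMSO alone and 100% = apelin-13 at 10 nM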
#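 system = engineered CHO-K1 APJ arrestin reporter cells | input = 1000 cells per well | timing = overnight seeding, 90 min compound at 25 °C, 1 h detection | measured by = enzyme-fragment complementation luminescence | read-out = beta-arrestin recruitment to APJ as agonist activity, luminescent signal | control set = negative DMSO alone, positive Apelin-13 at 10 nM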
# APJ antagonist = APJ receptor antagonism. P35414. CHO-K1 APJ beta-arrestin complementation, luminescence. inhibition, % at 20 µM. actives 0.32% (n = 330,000);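 active = inhibition above about 40% at 20 µM, limit read from the data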;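 note: cells challenged with 10 nM apelin-13 agonist together with compound; plate controls were apelin-13 plus DMSO wells for no effect and DMSO wells lacking apelin-13 for full effect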
# CXCR6 inh = blocks human CXCR6 beta-arrestin recruitment | actives 0.36% (n = 360,000) | inhibition, % at 20 µM | CHO-K1 PathHunter CXCR6 beta-arrestin, luminescence | O00574 | AID 602244; in the data active = inhibition above about 34%, passing the limit was not always enough;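 note: antagonist mode with CXCL16 agonist at 10 nM final; 0% = 10 nM CXCL16 with DMSO and 100% = unstimulated wells without agonist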
# OPRM1 ag = OPRM1 agonism in mouse HTR2A counterscreen; U2OS OPRM1 beta-arrestin PathHunter, luminescence; DMSO 0%, DAMGO 9.3 µM 100%; shares compounds with HTR2A ag; actives 5.3% (n = 2,300); activation, % at 9.3 µM;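 active = mean activation above the mean of DMSO-only wells plus 3 SD, cut at about 0.5% in these data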
# HTR2A ag conf = mouse HTR2A agonism confirmed; shares compounds with HTR2A ag; CHO-K1 PathHunter beta-arrestin recruitment, luminescence; DMSO 0%, 30 µM serotonin 100%; activation, % at 7.6 µM; actives 19% (n = 2,300);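 active = mean activation across triplicates above the hit threshold derived in the original primary screen, cut at about 15% in these data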
# Starred values were filed as active, the others as inactive; . = no result shown. Shown are actives, neighbours in structure and some others; about 2.1% of the full set was active somewhere.
SMILES,HTR2A ag,EBI2 block,CCR6 antag,APJ agonist,APJ antagonist,CXCR6 inh,OPRM1 ag,HTR2A ag conf
CCCCOc1ccc(Cl)cc1Nc1nc(NCCO)nc(N2CCCC2)n1,3.5,22.6,3.6,1.3,2.7,-1.4,.,.
CCCCn1c(N)c(N(CCC(C)C)C(=O)c2ccc([N+](=O)[O-])s2)c(=O)[nH]c1=O,18.8*,-1.6,7.4,8.1,-77.1,-18.5,-0.2,-3.6
COC(=O)C(C)Sc1nc2ccsc2c(=O)n1Cc1ccccc1 (configuration not stated),-9.0,11.1,33.0,-2.5,19.5,14.1,.,.
COc1ccc(Cc2nc3ccc(C(=O)N4CCC[C@H]4CO)cc3o2)cc1,-5.0,-7.0,2.0,-7.4,-50.9,-8.2,.,.
CN(C)c1ccc(C(=O)c2ccccc2C(=O)O)c(O)c1,17.0*,-4.5,2.2,-5.2,-1.3,-4.9,-0.6,-2.1
CC(C)(C)OC(=O)NCCCC[C@@H](C(=O)N1CCN(C(=O)OC(C)(C)C)CC1)n1cc(CCC(=O)O)nn1,-6.4,-12.1,1.6,-3.7,16.8,-4.7,.,.
CC(/C=N\N1CCN(Cc2ccc(C)cc2)CC1)=C\c1ccccc1,-5.0,0.0,6.0,-4.8,3.7,-0.4,.,.
COC(=O)CC1C(=O)NCCN1C(=O)c1ccc(Cl)cc1 (configuration not stated),1.9,-5.2,4.5,-3.0,10.5,-3.0,.,.
COCCNC(=O)C(c1ccc(C)o1)N(C(=O)c1snc(C(N)=O)c1N)c1ccc(C)cc1 (configuration not stated),-1.1,14.3,1.5,3.8,-10.7,-2.7,.,.
COC(=O)C[C@H]1c2cc(F)cc(F)c2S(=O)(=O)N1C1CCN(Cc2ccccc2)CC1,-3.7,-9.1,-2.9,-0.1,-5.7,-4.0,.,.
COc1ccc(NC(=O)Cn2nnc(C(=O)NCc3cccs3)c2N)cc1,15.4*,-20.2,0.9,1.8,6.1,6.1,-0.6,-1.4
COc1ccc(OCCCC(=O)Nc2cc(Cl)ccc2-n2cncn2)cc1,1.5,15.2,12.9,3.8,-36.9,-11.4,.,.
CC(C)CN1CC(COCc2ccccc2)Oc2ccccc2S1(=O)=O (configuration not stated),2.7,10.8,29.9,.,.,6.0,.,.
C=CCn1c(SCC(=O)c2ccc(Cl)cc2)nnc1-c1ccc2c(c1)OCO2,32.1*,-1.9,15.8,-3.4,5.6,-3.9,-0.3,1.0
Cc1ccc(S(=O)(=O)N2CCOCC2)cc1NC(=O)c1ccc(F)cc1F,-3.3,-8.1,9.4,-2.1,4.5,-3.6,.,.
COCCN1C(=O)COc2ccccc2C1C(=O)NCc1ccccc1 (configuration not stated),-3.2,1.8,.,.,.,-0.4,.,.
Cc1noc(C)c1COC(=O)c1csc2c1CCCC2,3.0,-3.1,14.2,-6.1,-31.9,-5.7,.,.
Cc1ccc(C(=O)c2nc(C(=O)NCCO)nc3ccccc23)cc1,15.8*,5.6,-8.3,-3.9,-2.0,-0.3,-0.8,-2.9
Nc1nc(F)nc2c1ncn2[C@@H]1O[C@H](CO)[C@@H](O)[C@H]1O,19.9*,-12.0,-13.1,2.1,-5.2,-11.9,0.9*,11.2
CCN(Cc1ccccc1)C(=O)c1cc2c(OC)c(OC)c(OC)cc2[nH]1,-4.5,-1.9,12.3,-1.7,-10.6,7.5,.,.
COc1ccc(C(=O)Nc2ccc(OC)c([N+](=O)[O-])c2)cc1Br,24.2*,-0.5,9.3,-1.8,10.2,8.2,-0.5,13.8
Cc1nc2ccc(C(=O)Nc3cccc(OCC(=O)N(C)C)c3)cn2c1N(C)CC1CCCCC1,-2.3,7.8,.,.,.,2.6,.,.
CC1CCCC(NC(=O)CCCCCn2c(=S)[nH]c3ccsc3c2=O)C1C (configuration not stated),1.9,-0.9,.,.,.,1.5,.,.
CCN(CC(=O)Nc1c(F)cccc1F)C(=O)C1CC(=O)N(CCc2ccccc2)C1 (configuration not stated),6.5,-13.6,-1.4,-2.4,22.5,8.4,.,.
CN(C)CCCn1c(NC(=O)C2CCCCC2)nc2ccccc21,20.2*,-7.3,17.3,-2.0,-15.1,3.5,-0.6,4.3
SMILES,HTR2A ag,EBI2 block,CCR6 antag,APJ agonist,APJ antagonist,CXCR6 inh,OPRM1 ag,HTR2A ag conf
Cc1noc(C)c1CSCC(=O)Nc1cccc(C(F)(F)F)c1,4.0,2.6,17.7,-0.4,-7.6,-8.0,.,.
COCCNc1nc(NCCOc2ccccc2Cl)c2sccc2n1,-6.3,8.1,.,.,.,-13.8,.,.
O=C(O)c1ccc2c(c1)C(=O)N([C@H](Cc1cccc3ccccc13)C(=O)O)C2=O,-1.9,1.7,.,.,.,6.6,.,.
CCCOc1cccc(-c2cc(C(=O)N/N=C/c3cccnc3)c3ccccc3n2)c1,-6.1,0.6,-5.8,2.5,-45.7,10.2,.,.
CC(CN1CCCCC1)OC(=O)/C=C/c1ccccc1 (configuration not stated),17.4*,1.3,3.2,-5.3,-14.1,-9.7,-0.5,1.4
C=C(C)c1cccc(C(C)(C)NC(=O)Nc2ccc(Cl)cn2)c1,30.4*,10.2,8.6,-1.0,1.4,-7.7,-0.1,17.9*
O=C(Nc1ccc(-c2n[nH]c(=S)o2)cc1)c1ccccc1Cl,16.7*,-13.2,6.1,-3.0,12.6,-5.5,-0.7,4.7
CCOC(=O)C1=NN(C(=O)c2ccc(C)cc2)C(O)(c2ccc(Cl)cc2)C1 (configuration not stated),-6.1,15.1,5.5,-0.5,-1.2,14.7,.,.
Cc1ccc(SCn2nnc3ccccc3c2=O)c(C)c1,24.7*,8.7,13.7,-2.0,0.9,5.1,-0.2,-0.1
Cc1cccc(-n2nc3c(c2NC(=O)C(C)C)CSC3)c1,3.6,4.3,5.8,2.5,17.2,2.1,.,.
CC(C)c1cc(C(=O)N2CCCC(Nc3ccc(F)cc3)C2)nc(N)n1 (configuration not stated),15.8*,1.8,6.8,3.7,6.3,-0.4,-0.3,-0.3
COC(=O)C[C@H]1CC[C@@H](NC(=O)C2CC2)[C@@H](CO)O1,17.8*,-6.6,.,.,.,.,-0.3,-1.0
Cc1ccc(-c2cc(C(F)(F)F)nn2-c2ccc(S(N)(=O)=O)cc2)cc1,19.7*,4.7,14.6,9.4,-8.3,1.5,1.1*,25.3*
CN1N=C(c2ccc(Cl)cc2)CC(c2ccc(Cl)cc2)C1=O (configuration not stated),0.7,41.3,17.1,0.2,-1.6,-2.7,.,.
CC(=O)c1c(C)[nH]c(C(=O)Nc2ccc(N3CCCCCC3)cc2)c1C,-3.9,6.0,.,.,.,-2.7,.,.
CCCCNc1c(-c2ccc(SC(C)CC)cc2)nc2ccc(Cl)cn12 (configuration not stated),-1.8,12.0,.,.,.,4.4,.,.
